Shown are actives, neighbours in structure and some others; about 1.9% of the full set was active somewhere.
T cell HTS: T cell immune modulators affecting CD8 T cell-vesicle binding | response (vesicle binding), % at 7 µM | 2C CD8+ T cell-vesicle binding, flow cytometry; stronger effect = lower value | AID 2052 | hit rate 0.068% among 330,000;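 active means response, share of CD8 T cells binding vesicles, and their 90th percentile fluorescence all below set limits, cut at about 80% in these data, passing the limit was not always enough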;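 further: values below 100% mean blocked vesicle binding to the CD8+ T cells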
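Incubation: binding step 1.5 h, 37 °C, antibody labelling 20 min, ice; system: murine 2C transgenic CD8+ T lymphocytes; technique: cytometric PE anti-B7-1 and Alexa647 anti-CD8 signals after 1% paraformaldehyde fixation; also added: QL9-charged Drosophila Ld/ICAM-1/B7-1 vesicles; control set: naked versus QL9-loaded vesicles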
Rce1 inhib: yeast Ras-converting enzyme inhibition. Q03530. yeast membranes, quenched prenylated peptide cleavage fluorescence. calls only. hit rate 0.27% among 290,000. AID 2563;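 active means fall in fluorescence gain of 50% or more versus controls, with final raw signal at or below 3038400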;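 further: plate controls were neutral control wells for no effect and wells lacking membranes for full effect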
Target sequence (Q03530 whole entry, looked up): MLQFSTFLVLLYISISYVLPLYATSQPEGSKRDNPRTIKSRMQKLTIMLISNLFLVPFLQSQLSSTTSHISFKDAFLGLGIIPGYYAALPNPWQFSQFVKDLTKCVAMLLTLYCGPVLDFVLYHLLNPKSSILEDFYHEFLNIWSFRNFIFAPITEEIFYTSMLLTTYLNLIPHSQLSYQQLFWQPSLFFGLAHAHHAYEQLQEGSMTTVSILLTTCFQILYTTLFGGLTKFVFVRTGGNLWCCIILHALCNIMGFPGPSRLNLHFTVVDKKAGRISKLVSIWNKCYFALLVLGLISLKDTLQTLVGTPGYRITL
Yeast superoxide: yeast age-related superoxide inhibition as caloric restriction mimetic. S. cerevisiae aged cells, superoxide DHE fluorescence; stronger effect = lower value. superoxide response (% of plate mean), % at 10 µM. hit rate 0.18% among 330,000;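 active means superoxide response under a set limit, about three screen SD below normal, cut at about 65% in these data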;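 further: yeast aged for seven days with compound at 30 °C before DHE staining; 100% = average MFI of all compound-treated wells on the plate with controls excluded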
proKLK7 act: activators of human kallikrein-7 zymogen; AID 652039; activation, % at 7 µM; purified proKLK7, EDANS-DABCYL substrate fluorescence; 100% is mature enzyme control, 0% vehicle; hit rate 0.9% among 370,000;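 active means activation above the mean of all tested compounds plus 3 SD, computed per campaign excluding outliers beyond control limits, cut at about 13% in these data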
Target sequence (P49862 whole entry, looked up): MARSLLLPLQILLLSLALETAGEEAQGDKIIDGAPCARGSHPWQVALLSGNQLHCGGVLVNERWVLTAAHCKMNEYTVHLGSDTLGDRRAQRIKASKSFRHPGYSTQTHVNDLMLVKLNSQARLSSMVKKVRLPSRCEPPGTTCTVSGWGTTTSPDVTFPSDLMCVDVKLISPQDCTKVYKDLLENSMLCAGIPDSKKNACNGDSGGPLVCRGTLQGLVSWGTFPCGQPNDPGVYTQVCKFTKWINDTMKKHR
V-ATPase pH: regulators of yeast V-ATPase proton transport | S. cerevisiae, pHLuorin cytosolic pH fluorescence | response, % at 10 µM | hit rate 0.37% among 350,000; in the data active means response mostly above about 7.3%, no sharp cut-off; inactive means mostly below about 5.4%; further: actives read high
beta cell repl: MIN6 beta-cell proliferation induction. hit rate 0.29% among 330,000. proliferation, % at 10 µM. MIN6 cells proliferation, ATPlite luminescence, 48 h; cells starved in 0.2% serum; 100% = growth in 10% serum;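 active means compounds whose signal lies at least 3.5 SD above the mean of all wells on their plate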;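 further: 0% = DMSO-treated cells in low-serum medium and 100% = 10% serum control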
CR mimetic CP: yeast aging superoxide inhibition, cherry pick confirmation. superoxide response (% of plate), % at 10 µM. hit rate 1% among 850. shares compounds with Yeast superoxide. S. cerevisiae aging, superoxide DHE fluorescence; stronger effect = lower value;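 active means superoxide signal below 65% of the plate average of sample wells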;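 further: cells aged with compound for 7 days at 30 degrees C before staining; 100% equals mean DHE fluorescence of all compound wells on the plate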
DHE fluor count: compound alters DHE oxidation or fluorescence in yeast | fluorescence response, % at 10 µM | shares compounds with Yeast superoxide | 850 tested, under 10 active | S. cerevisiae BY4741, flow cytometry; stronger effect = lower value;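 active means fluorescence response below 15%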;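 further: percent of the mean fluorescence averaged over all compound wells on the plate; lower means stronger quenching of DHE signal or ROS scavenging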
Active calls of the source: *; i = inactive; ? = inconclusive; . = no result given.

SMILES | T cell HTS | Rce1 inhib | Yeast superoxide | proKLK7 act | V-ATPase pH | beta cell repl | CR mimetic CP | DHE fluor count
O=C(NCc1ccccc1)c1c(O)c2cccc3c2n(c1=O)CCC3 | 156.9 | i | 88.8 | -0.1 | -0.9 | 1.4 | . | .
CCOc1cccc(-c2nnc(SCC(=O)Nc3cccc(OC)c3)n2N)c1 | . | i | . | 1.0 | 6.8 | . | 104.3 | 99.8
O=c1c2ccc(Cl)cc2nc(-c2cccc(C(F)(F)F)c2)n1O | 301.6 | i | 64.8* | 0.9 | 10.6* | -3.5 | 87.5 | 88.6
Cc1ccc(-c2nnc(Nc3ccc(C(=O)N(C)C)cc3)c3ccccc23)cc1S(=O)(=O)NCC1CCCO1 (configuration not stated) | 417.3 | i | 97.5 | 9.9 | 3.0 | -2.6 | 115.4 | 115.0
CCC(CO)NCc1ccc2c(c1)n(C)c(=O)n2C (configuration not stated) | 369.1 | i | 61.3* | -0.2 | -6.3 | -3.3 | 121.4 | 119.7
CCC1CCCCN1C(=S)NC(=O)c1ccc([N+](=O)[O-])cc1 (configuration not stated) | 181.7 | i | 96.1 | -0.2 | -1.1 | 0.0 | . | .
COc1cc2[nH]c(=O)n(CCCCCC(=O)N3CCN(c4ccccc4)CC3)c(=O)c2cc1OC | 216.0 | i | 64.2* | -0.3 | -0.1 | -3.8 | 95.4 | 92.9
COc1cc(NC(=O)CN2CCN(c3ccccn3)CC2)cc(OC)c1OC | 260.3 | . | 100.2 | 0.4 | 3.8 | -1.8 | 99.5 | 93.5
CCOC(=O)c1c(NC(=O)CSc2nnnn2-c2ccccc2)sc2c1CC(C)(C)NC2(C)C | 0.0 | i | 62.1* | -0.2 | 3.2 | -7.3 | 106.4 | 105.9
Cc1cc(-c2nnc(SCC(=O)Nc3ccccc3)n2C)no1 | 210.6 | i | 57.8* | 0.1 | 2.6 | -0.8 | 103.8 | 115.5
COc1ccc(N/N=C(\C#N)C(N)=O)cc1 | 424.2 | i | 48.3* | 0.2 | 5.6 | 0.0 | 99.3 | 102.9
N#C/C(=C/c1cccs1)c1nc2ccccc2[nH]1 | 855.7 | i | 60.5* | -0.1 | -4.7 | -1.6 | 110.9 | 106.8
COc1ccc(/C=N/NC(=O)c2cccnc2)cc1 | 180.1 | i | 54.3* | 0.0 | 3.6 | 1.3 | 95.2 | 99.3
CCCc1nc2ccc(C)cn2c1Cc1ccc(OC)cc1C | . | . | . | 0.8 | . | . | . | .
O=C(N/N=C/c1ccco1)c1[nH]ncc1Br | 433.5 | i | 61.2* | -0.5 | 1.4 | 0.8 | 95.9 | 93.5
COc1ccc(CCNC(=O)CCNS(=O)(=O)c2cccc(Cl)c2)cc1OC | 259.5 | i | 58.8* | 0.7 | 4.3 | -0.3 | 92.3 | 112.1
CCOc1cc(C(=O)N/N=C(\C)Cc2ccc(OC)cc2)cc(OCC)c1OCC | 525.7 | i | 89.9 | 0.3 | -1.8 | -1.8 | . | .
Nc1c(C(=O)Nc2ccccc2)c2nc3ccccc3nc2n1CCCN1CCOCC1 | 458.9 | i | 120.1 | -8.3 | -11.1 | -4.3 | . | .
CC(=NCCc1ccccc1)C1=C(O)C(c2ccccc2)OC1=O (configuration not stated) | 225.9 | . | 51.9* | 0.8 | 0.2 | 0.2 | 92.1 | 97.6
C[C@@H]1CN([C@@H](C)CO)C(=O)c2cccc(NC(=O)Nc3ccccc3)c2O[C@H]1CN(C)C(=O)Nc1cccc2ccccc12 | 294.1 | . | 93.8 | -2.0 | 3.3 | -1.0 | . | .
CCC(=Nc1ccccc1O)C1=C(O)CC(c2ccccc2)CC1=O (configuration not stated) | 379.9 | i | 61.6* | -0.2 | 1.2 | -4.5 | 69.8 | 97.9
N=c1c2c(-c3ccccc3)c(-c3ccccc3)n(CCc3ccccc3)c2ncn1C1CCC(O)CC1 (configuration not stated) | . | . | . | 0.1 | . | . | . | .
O=C(CN1CCOCC1)Nc1nc(-c2ccc(Cl)cc2)cs1 | 141.9 | i | 102.6 | 0.3 | -4.5 | -3.9 | . | .
Cc1nn(-c2nnc(NCc3ccccc3)nn2)c(C)c1Br | 486.4 | i | 63.4* | -0.4 | 1.4 | 0.0 | 84.7 | 92.3
Cc1ccc(-c2nnc(Nc3ccc(CC(N)=O)cc3)c3ccccc23)cc1S(N)(=O)=O | 199.3 | i | 84.2 | -0.5 | -0.1 | -0.3 | 99.4 | 97.0
SMILES | T cell HTS | Rce1 inhib | Yeast superoxide | proKLK7 act | V-ATPase pH | beta cell repl | CR mimetic CP | DHE fluor count
CCCCN(Cc1cc2cc(OC)ccc2[nH]c1=O)C(=O)c1ccccn1 | 266.5 | i | 106.0 | 2.2 | -4.0 | -3.0 | . | .
O=C(CSc1ccc(-c2nc3ccccc3[nH]2)cn1)Nc1ccc(S(=O)(=O)N2CCCC2)cc1 | 351.3 | i | 64.5* | -14.9 | 1.6 | -3.0 | 119.1 | 108.7
COc1ccc(C)cc1S(=O)(=O)Nc1ccc(F)cc1 | 360.6 | i | 111.4 | -0.3 | -0.6 | -0.7 | 114.5 | 96.2
O=C(CSc1nnc(-c2ccncc2)o1)Nc1cccc(F)c1 | i | i | 108.0 | 0.2 | -1.8 | 3.1 | . | .
Cc1ccc(S(=O)(=O)N2C[C@H]3[C@H]4C(=O)N(c5ccccc5)C(=O)[C@H]4C[C@H](OC(=O)NC4CC4)[C@@]3(O)C2)cc1 | . | . | . | 0.6 | 0.7 | . | . | .
COc1ccc(CCC(=O)NCCOc2ccc(C)cc2)cc1 | 29.2 | i | 39.3* | -0.4 | 0.4 | -1.2 | 94.5 | 90.9
CCCCn1c(=S)[nH]c2ccc(N3CCOCC3)cc2c1=O | 138.1 | i | 104.2 | . | . | 1.6 | . | .
COC(=O)Nc1nnc(-c2ccccc2OC)s1 | i | i | 96.7 | -12.5 | 0.0 | -2.3 | . | .
CC(C)(C)c1ccc(/C=N/OCC(=O)NCc2ccc(F)cc2)cc1 | 526.9 | i | 62.5* | -0.1 | -2.9 | -3.2 | 101.3 | 91.0
COc1ccc(-c2sc3cc4c(cc3c2C#CCO)OCO4)cc1 | 350.0 | . | 63.0* | -10.7 | -3.8 | -6.3 | 103.0 | 92.4
C[C@H]1CN([C@@H](C)CO)C(=O)c2c(c3ccccc3n2C)-c2ccccc2CO[C@H]1CN(C)C(=O)Nc1cccc(F)c1 | . | . | . | 0.5 | . | . | . | .
O=C(Nc1cccc(-c2cn3cccnc3n2)c1)c1cccs1 | 201.0 | ? | 92.9 | 7.8 | 0.7 | 0.0 | . | .
CCCCn1c(N)c(N(CCOC)C(=O)CN2C(=O)NC3(CC(C)CC(C)(C)C3)C2=O)c(=O)[nH]c1=O (configuration not stated) | . | . | . | 0.4 | -1.0 | . | . | .
Cc1[nH]n(-c2ccccc2)c(=O)c1-c1ccc(Cl)cc1 | 312.4 | i | 100.3 | 0.0 | -2.7 | -1.9 | . | .
OCCN(CC#CCn1c2ccccc2c2ccccc21)CCO | 203.4 | i | 105.8 | 0.4 | 4.8 | 1.5 | 87.0 | 105.0
c1ccc2[nH]c3cc4ncnc4cc3nc2c1 | 542.0 | i | 40.2* | -7.5 | 0.5 | 0.8 | 46.7* | 88.9

Bioassay records: PubChem BioAssay, several laboratories
